Experimental data of several laboratories.
Lines come from different studies, so protocols differ.

SMILES	method	pH	chromatographic logD
Cc1oc(-c2ccccc2)nc1C(=O)NCCN1CCCCCC1=O	–	pH 7.4	4.5
C[C@H](C(=O)N1Cc2c(-c3ccc(C(=O)N4CCCc5ccccc54)cc3)cnn2C[C@H]1C)c1ccccc1	HPLC	pH 7.4	5.2
CCOC(=O)C1=C(C)N/C(=C/c2cc(C)n(-c3ccc(SC(F)(F)F)cc3)c2C)C1=O	HPLC	pH 7.4	3.8
Nc1cccc2c1CN(C1CCC(=O)NC1=O)C2=O (stereo not drawn)	HPLC	pH 7.4	-0.4
CO[C@@H](C(=O)N1Cc2c(-c3ccc(C(=O)N4CCCc5ccccc54)cc3)cnn2C[C@H]1C(C)C)c1cnn(C)c1 (single isomer, unassigned)	HPLC	pH 7.4	4.1
CCn1c(-c2nc3cc(C(=O)N4CCC[C@@H](N)C4)cc(OC)c3n2C)cc2cccnc21	HPLC	pH 7.4	2.4
CCc1nnc(NC(=O)c2nc(-c3ccc(Cl)cc3)n3c2CCCCC3)s1	–	pH 7.4	6.8
CCOC(=O)C1=C(C)N/C(=C/c2cc(C)n(-c3cccnc3)c2C)C1=O	HPLC	pH 7.4	1.9
Cc1cc(NC(=O)Nc2ccc3c(c2)OC(F)(F)O3)cc(C(F)(F)F)n1	HPLC	pH 7.4	4.3
CC1=C(C#N)[C@@H](c2ccc(C#N)cc2S(C)(=O)=O)N(C)C(=O)N1c1cccc(C(F)(F)F)c1	HPLC	pH 7.5	3
CCOC(=O)C1=C(C)N/C(=C/c2cc(C)n(-c3ccc(S(=O)(=O)C(F)(F)F)cc3)c2C)C1=O	HPLC	pH 7.4	3.4
O=C(Nc1ccc2c(c1)B(O)OC2)Nc1ccc(F)c(C(F)(F)F)c1	HPLC	pH 7.4	2.5
CC(=O)Nc1nc(-c2c(F)cccc2F)cs1	–	pH 7.4	3.7
CCOC(=O)C1=C(C)N/C(=C/c2cc(C)n(-c3ccc(SC)cc3)c2C)C1=O	HPLC	pH 7.4	3.3
C[C@@H]1Cn2ncc(-c3ccc(C(=O)N4CCCc5ccccc54)cc3)c2CN1C(=O)Cc1ccccc1	HPLC	pH 7.4	4.9
CCOC(=O)C1=C(C)N/C(=C/c2cc(C)n(-c3ccncc3)c2C)C1=O	HPLC	pH 7.4	1.9
COc1cc(Cl)c(C(=O)N[C@@H](CN[C@H]2CC[C@@H](N)CC2)Cc2ccc(C#N)cc2)cc1-c1ccc(CN[C@H](C)c2ccc(C)cc2)o1	HPLC	pH 7.5	2.9
CC1=C(C#N)[C@@H](c2ccc(C#N)cc2C(F)(F)F)NC(=O)N1c1cccc(C(F)(F)F)c1	HPLC	pH 7.5	3.2
CC(C)[C@@H]1Cn2ncc(-c3ccc(C(=O)N4CCCc5ccccc54)cc3)c2CN1C(=O)Cc1ccccc1	HPLC	pH 7.4	5.3
CC1=C(C(=O)OC(C)(C)C)C(=O)/C(=C\c2cc(C)n(-c3ccccc3C(F)(F)F)c2C)N1	HPLC	pH 7.4	3.8
CC(C)(C)C1=CC(=NNC(=O)c2ccc([N+](=O)[O-])cc2)C=C(C(C)(C)C)C1=O	HPLC	pH 7.4	4.9
